Measurements from ChEMBL document CHEMBL4138226, “Marine Natural Product Honaucin A Attenuates Inflammation by Activating the Nrf2-ARE Pathway” (J Nat Prod, 2018).
Counter-ions that a name gives are not always drawn. Calls of active or inactive are those of the source. The calls are words filed in the database; no cut-off is given here.

What was measured:
[1] = target: T1, Keap1/Nrf2 (Homo sapiens) (UniProt Q16236+Q14145); experiment: Activation of Keap1/Nrf2 in human MCF7 cells assessed as Nrf2 stabilization at 15 uM incubated overnight by luciferase reporter gene based luminescence assay; format: cell-based
In short: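 MCF7 cells stably carrying an Nrf2-responsive firefly luciferase construct, grown with G418, seeded 5 × 10^4 cells/well and left overnight at 37 °C. Compound added in DMSO (tested range 1.98–15.0 μM), incubated overnight. Cells washed, lysed 15 min at room temperature, luminescence read after substrate injection. Activation = % RLU over untreated cells, DMSO value subtracted. Triplicate technical wells; positive controls tBHQ and DMF.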

MCF7 = experiment: Cytotoxicity against human MCF7 cells assessed as decrease in cell viability at 15 uM by MTT assay; format: cell-based; details: mcf7, 15 µM
In short: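 Nrf2-reporter MCF7 cells seeded and dosed as in the reporter assay (1.98–15.0 μM in DMSO, overnight at 37 °C). Cells washed, then 1 mg/mL MTT in serum-free DMEM for 25 min at 37 °C. Formazan dissolved in DMSO, absorbance read at 570 and 630 nm, background subtracted. Viability given as % of untreated control, mean ± standard error.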

Mus musculus [2] = experiment: Antiinflammatory activity in hypersensitivity CD1 mouse ear edema model assessed as PMA-induced ear edema at 0.1 umol/ear applied topically pretreated for 10 mins followed by PMA application measured after 6 hrs (reference value: 32.5 +/- 7.5%); format: functional
[3] = target: T2, Kelch-like ECH-associated protein 1/Nuclear factor erythroid 2-related factor 2 (Mus musculus) (UniProt Q60795+Q9Z2X8); experiment: Activation of Keap1/Nrf2 in mouse LPS-induced RAW264.7 cells assessed as increase in Srxn1 expression level at 4 to 12 uM pretreated for 1 hr followed by LPS addition measured after 30 to 180 mins; format: cell-based
In short: (§1)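 RAW 264.7 macrophages (DMEM, 10% FBS) grown near confluent; compound (4 or 12 μM) or EtOH vehicle 1 h at 37 °C, then LPS (E. coli O26:B6, 0.5 μg/mL) for 30 or 180 min; triplicate wells. TRIzol total RNA, rRNA depletion, Illumina HiSeq2000 100 bp single-end reads; DESeq2 differential expression versus matched LPS-only control.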

[4] = target: T2, Kelch-like ECH-associated protein 1/Nuclear factor erythroid 2-related factor 2 (Mus musculus); experiment: Activation of Keap1/Nrf2 in mouse LPS-induced RAW264.7 cells assessed as change in Fos expression level at 4 to 12 uM pretreated for 1 hr followed by LPS addition measured after 30 to 180 mins; format: cell-based; in short: as §1
[5] = target: T2, Kelch-like ECH-associated protein 1/Nuclear factor erythroid 2-related factor 2 (Mus musculus); experiment: Activation of Keap1/Nrf2 in mouse LPS-induced RAW264.7 cells assessed as downregulation of Socs3 expression level at 4 to 12 uM pretreated for 1 hr followed by LPS addition measured after 30 mins; format: cell-based; in short: as §1
[6] = target: T2, Kelch-like ECH-associated protein 1/Nuclear factor erythroid 2-related factor 2 (Mus musculus); experiment: Activation of Keap1/Nrf2 in mouse LPS-induced RAW264.7 cells assessed as change in Tnfaip3 expression level at 4 to 12 uM pretreated for 1 hr followed by LPS addition measured after 30 to 180 mins; format: cell-based; in short: as §1
[7] = target: T2, Kelch-like ECH-associated protein 1/Nuclear factor erythroid 2-related factor 2 (Mus musculus); experiment: Activation of Keap1/Nrf2 in mouse LPS-induced RAW264.7 cells assessed as change in Irf1 expression level at 4 to 12 uM pretreated for 1 hr followed by LPS addition measured after 30 to 180 mins; format: cell-based; in short: as §1
[8] = target: T2, Kelch-like ECH-associated protein 1/Nuclear factor erythroid 2-related factor 2 (Mus musculus); experiment: Activation of Keap1/Nrf2 in mouse LPS-induced RAW264.7 cells assessed as change in Procr expression level at 4 to 12 uM pretreated for 1 hr followed by LPS addition measured after 30 to 180 mins; format: cell-based; in short: as §1
[9] = target: T2, Kelch-like ECH-associated protein 1/Nuclear factor erythroid 2-related factor 2 (Mus musculus); experiment: Activation of Keap1/Nrf2 in mouse LPS-induced RAW264.7 cells assessed as downregulation of Rasgef1 expression level at 4 to 12 uM pretreated for 1 hr followed by LPS addition measured after 30 mins; format: cell-based; in short: as §1
[10] = target: T2, Kelch-like ECH-associated protein 1/Nuclear factor erythroid 2-related factor 2 (Mus musculus); experiment: Activation of Keap1/Nrf2 in mouse LPS-induced RAW264.7 cells assessed as change in Ccrl2 expression level at 4 to 12 uM pretreated for 1 hr followed by LPS addition measured after 30 to 180 mins; format: cell-based; in short: as §1
Mus musculus [11] = experiment: Antiinflammatory activity in hypersensitivity CD1 mouse ear edema model assessed as PMA-induced ear edema at 0.3 umol/ear applied topically pretreated for 10 mins followed by PMA application measured after 6 hrs (reference value: 32.5 +/- 7.5%); format: functional
[12] = target: T2, Kelch-like ECH-associated protein 1/Nuclear factor erythroid 2-related factor 2 (Mus musculus); experiment: Activation of Keap1/Nrf2 in mouse LPS-induced RAW264.7 cells assessed as change in Nfkbia expression level at 4 to 12 uM pretreated for 1 hr followed by LPS addition measured after 30 to 180 mins; format: cell-based; in short: as §1
[13] = target: T2, Kelch-like ECH-associated protein 1/Nuclear factor erythroid 2-related factor 2 (Mus musculus); experiment: Activation of Keap1/Nrf2 in mouse LPS-induced RAW264.7 cells assessed as change in Nfkbiz expression level at 4 to 12 uM pretreated for 1 hr followed by LPS addition measured after 30 to 180 mins; format: cell-based; in short: as §1
[14] = target: T2, Kelch-like ECH-associated protein 1/Nuclear factor erythroid 2-related factor 2 (Mus musculus); experiment: Activation of Keap1/Nrf2 in mouse LPS-induced RAW264.7 cells assessed as change in Ccl22 expression level at 4 to 12 uM pretreated for 1 hr followed by LPS addition measured after 30 to 180 mins; format: cell-based; in short: as §1
[15] = target: T2, Kelch-like ECH-associated protein 1/Nuclear factor erythroid 2-related factor 2 (Mus musculus); experiment: Activation of Keap1/Nrf2 in mouse LPS-induced RAW264.7 cells assessed as increase in […] expression level at 4 to 12 uM pretreated for 1 hr followed by LPS addition measured after 30 to 180 mins; format: cell-based; in short: as §1
[16] = target: T2, Kelch-like ECH-associated protein 1/Nuclear factor erythroid 2-related factor 2 (Mus musculus); experiment: Activation of Keap1/Nrf2 in mouse LPS-induced RAW264.7 cells assessed as change in Fosl1 expression level at 4 to 12 uM pretreated for 1 hr followed by LPS addition measured after 30 to 180 mins; format: cell-based; in short: as §1
[17] = target: T2, Kelch-like ECH-associated protein 1/Nuclear factor erythroid 2-related factor 2 (Mus musculus); experiment: Activation of Keap1/Nrf2 in mouse LPS-induced RAW264.7 cells assessed as increase in Hmox1 expression level at 12 uM pretreated for 1 hr followed by LPS addition measured after 30 to 180 mins; format: cell-based; in short: as §1
[18] = target: T2, Kelch-like ECH-associated protein 1/Nuclear factor erythroid 2-related factor 2 (Mus musculus); experiment: Activation of Keap1/Nrf2 in mouse LPS-induced RAW264.7 cells assessed as increase in Slc7a11 expression level at 4 to 12 uM pretreated for 1 hr followed by LPS addition measured after 30 to 180 mins; format: cell-based; in short: as §1
[19] = target: T2, Kelch-like ECH-associated protein 1/Nuclear factor erythroid 2-related factor 2 (Mus musculus); experiment: Activation of Keap1/Nrf2 in mouse LPS-induced RAW264.7 cells assessed as increase in Prdx1 expression level at 4 to 12 uM pretreated for 1 hr followed by LPS addition measured after 30 to 180 mins; format: cell-based; in short: as §1
Mus musculus [20] = experiment: Antiinflammatory activity in hypersensitivity CD1 mouse ear edema model assessed as PMA-induced ear edema at 3 umol/ear applied topically pretreated for 10 mins followed by PMA application measured after 6 hrs (reference value: 32.5 +/- 7.5%); format: functional
[21] = target: T2, Kelch-like ECH-associated protein 1/Nuclear factor erythroid 2-related factor 2 (Mus musculus); experiment: Activation of Keap1/Nrf2 in mouse LPS-induced RAW264.7 cells assessed as change in TNF expression level at 4 to 12 uM pretreated for 1 hr followed by LPS addition measured after 30 to 180 mins; format: cell-based; in short: as §1
[22] = target: T2, Kelch-like ECH-associated protein 1/Nuclear factor erythroid 2-related factor 2 (Mus musculus); experiment: Activation of Keap1/Nrf2 in mouse LPS-induced RAW264.7 cells assessed as change in Cd300lb expression level at 4 to 12 uM pretreated for 1 hr followed by LPS addition measured after 30 to 180 mins; format: cell-based; in short: as §1
[23] = target: T2, Kelch-like ECH-associated protein 1/Nuclear factor erythroid 2-related factor 2 (Mus musculus); experiment: Activation of Keap1/Nrf2 in mouse LPS-induced RAW264.7 cells assessed as change in IFNb1 expression level at 4 to 12 uM pretreated for 1 hr followed by LPS addition measured after 30 to 180 mins; format: cell-based; in short: as §1
[24] = target: T2, Kelch-like ECH-associated protein 1/Nuclear factor erythroid 2-related factor 2 (Mus musculus); experiment: Activation of Keap1/Nrf2 in mouse LPS-induced RAW264.7 cells assessed as change in Cd83 expression level at 4 to 12 uM pretreated for 1 hr followed by LPS addition measured after 30 to 180 mins; format: cell-based; in short: as §1
Mus musculus [25] = experiment: Antiinflammatory activity in hypersensitivity CD1 mouse ear edema model assessed as PMA-induced ear edema at 1 umol/ear applied topically pretreated for 10 mins followed by PMA application measured after 6 hrs (reference value: 32.5 +/- 7.5%); format: functional
[26] = target: T2, Kelch-like ECH-associated protein 1/Nuclear factor erythroid 2-related factor 2 (Mus musculus); experiment: Activation of Keap1/Nrf2 in mouse LPS-induced RAW264.7 cells assessed as increase in Gclm expression level at 4 to 12 uM pretreated for 1 hr followed by LPS addition measured after 30 to 180 mins; format: cell-based; in short: as §1
[27] = target: T1, Keap1/Nrf2 (Homo sapiens); experiment: Activation of Keap1/Nrf2 in human MCF7 cells assessed as Nrf2 stabilization incubated overnight by luciferase reporter gene based luminescence assay; format: cell-based
In short: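 NRF2 luciferase reporter MCF7 stable cells in DMEM/10% FBS with G418, seeded 5 × 10^4 cells/well, overnight adherence; DMSO-dissolved compound 1.98–15.0 μM, overnight 37 °C/5% CO2. Lysed in passive lysis buffer, firefly luciferase substrate injected, luminescence read. Activation (%) = (treated − untreated)/untreated × 100, DMSO value subtracted; tBHQ and DMF positive controls; three technical replicates per biological replicate.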

[28] = target: T2, Kelch-like ECH-associated protein 1/Nuclear factor erythroid 2-related factor 2 (Mus musculus); experiment: Activation of Keap1/Nrf2 in mouse LPS-induced RAW264.7 cells assessed as change in IL-1beta expression level at 4 to 12 uM pretreated for 1 hr followed by LPS addition measured after 30 to 180 mins; format: cell-based; in short: as §1
[29] = target: T2, Kelch-like ECH-associated protein 1/Nuclear factor erythroid 2-related factor 2 (Mus musculus); experiment: Activation of Keap1/Nrf2 in mouse LPS-induced RAW264.7 cells assessed as change in IL-1alpha expression level at 4 to 12 uM pretreated for 1 hr followed by LPS addition measured after 30 to 180 mins; format: cell-based; in short: as §1
[30] = target: T2, Kelch-like ECH-associated protein 1/Nuclear factor erythroid 2-related factor 2 (Mus musculus); experiment: Activation of Keap1/Nrf2 in mouse LPS-induced RAW264.7 cells assessed as increase in Akr1b8 expression level at 4 to 12 uM pretreated for 1 hr followed by LPS addition measured after 30 to 180 mins; format: cell-based; in short: as §1
[31] = target: T2, Kelch-like ECH-associated protein 1/Nuclear factor erythroid 2-related factor 2 (Mus musculus); experiment: Activation of Keap1/Nrf2 in mouse LPS-induced RAW264.7 cells assessed as increase in Sqstm1 expression level at 4 to 12 uM pretreated for 1 hr followed by LPS addition measured after 30 to 180 mins; format: cell-based; in short: as §1
[32] = target: T2, Kelch-like ECH-associated protein 1/Nuclear factor erythroid 2-related factor 2 (Mus musculus); experiment: Activation of Keap1/Nrf2 in mouse LPS-induced RAW264.7 cells assessed as change in […] expression level at 4 to 12 uM pretreated for 1 hr followed by LPS addition measured after 30 to 180 mins; format: cell-based; in short: as §1

T2 sequence (Q60795 whole entry, looked up): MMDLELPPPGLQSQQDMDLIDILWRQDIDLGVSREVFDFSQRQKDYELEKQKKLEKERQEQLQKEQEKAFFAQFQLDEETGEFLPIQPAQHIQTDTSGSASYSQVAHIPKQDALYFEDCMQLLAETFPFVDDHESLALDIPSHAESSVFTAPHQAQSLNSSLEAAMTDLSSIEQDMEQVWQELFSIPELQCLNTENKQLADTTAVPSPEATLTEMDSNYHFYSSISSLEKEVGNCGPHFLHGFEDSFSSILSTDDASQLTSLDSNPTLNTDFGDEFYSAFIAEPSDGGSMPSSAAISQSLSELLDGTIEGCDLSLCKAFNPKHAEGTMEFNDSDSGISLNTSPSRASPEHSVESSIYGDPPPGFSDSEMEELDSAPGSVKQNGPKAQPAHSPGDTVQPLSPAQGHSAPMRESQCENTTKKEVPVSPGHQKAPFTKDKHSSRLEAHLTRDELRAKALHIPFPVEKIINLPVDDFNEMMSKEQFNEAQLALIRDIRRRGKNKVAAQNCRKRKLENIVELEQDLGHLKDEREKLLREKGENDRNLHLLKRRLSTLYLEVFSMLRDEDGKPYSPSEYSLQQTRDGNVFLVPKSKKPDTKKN
T2 sequence (Q9Z2X8 whole entry, looked up): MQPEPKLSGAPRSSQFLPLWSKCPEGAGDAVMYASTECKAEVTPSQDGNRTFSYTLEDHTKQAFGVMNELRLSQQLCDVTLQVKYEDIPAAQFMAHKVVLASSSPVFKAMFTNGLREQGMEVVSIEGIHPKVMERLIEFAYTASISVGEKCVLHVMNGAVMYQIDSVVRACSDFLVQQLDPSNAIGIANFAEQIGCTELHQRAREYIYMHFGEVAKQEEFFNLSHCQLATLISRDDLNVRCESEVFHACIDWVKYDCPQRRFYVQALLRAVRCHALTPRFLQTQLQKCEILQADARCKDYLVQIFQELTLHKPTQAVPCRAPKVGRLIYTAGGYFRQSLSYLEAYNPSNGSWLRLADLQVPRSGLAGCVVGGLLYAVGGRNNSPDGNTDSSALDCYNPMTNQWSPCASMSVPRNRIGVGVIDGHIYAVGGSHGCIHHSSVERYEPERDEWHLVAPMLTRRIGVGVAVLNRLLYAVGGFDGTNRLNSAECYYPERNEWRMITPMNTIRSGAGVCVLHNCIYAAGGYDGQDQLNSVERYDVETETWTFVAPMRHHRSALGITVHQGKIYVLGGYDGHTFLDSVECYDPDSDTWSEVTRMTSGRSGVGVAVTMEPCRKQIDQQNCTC
T1 sequence (Q14145 whole entry, looked up): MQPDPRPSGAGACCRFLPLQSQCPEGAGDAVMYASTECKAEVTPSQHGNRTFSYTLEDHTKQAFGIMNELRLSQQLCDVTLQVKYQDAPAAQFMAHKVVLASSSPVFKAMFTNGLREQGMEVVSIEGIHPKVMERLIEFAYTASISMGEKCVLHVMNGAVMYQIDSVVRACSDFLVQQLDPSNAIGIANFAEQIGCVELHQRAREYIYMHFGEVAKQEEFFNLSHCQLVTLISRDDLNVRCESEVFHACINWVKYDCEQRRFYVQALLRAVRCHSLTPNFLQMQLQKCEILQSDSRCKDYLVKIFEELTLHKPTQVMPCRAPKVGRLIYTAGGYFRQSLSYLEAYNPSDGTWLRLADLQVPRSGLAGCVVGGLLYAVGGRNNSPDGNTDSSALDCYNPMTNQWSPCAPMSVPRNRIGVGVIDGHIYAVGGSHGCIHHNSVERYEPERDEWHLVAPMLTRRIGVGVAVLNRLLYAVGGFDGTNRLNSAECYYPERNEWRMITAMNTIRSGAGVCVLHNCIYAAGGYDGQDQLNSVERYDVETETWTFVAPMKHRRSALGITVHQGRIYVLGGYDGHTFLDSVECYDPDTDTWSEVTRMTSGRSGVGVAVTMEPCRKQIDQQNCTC
T1 sequence (Q16236 whole entry, looked up): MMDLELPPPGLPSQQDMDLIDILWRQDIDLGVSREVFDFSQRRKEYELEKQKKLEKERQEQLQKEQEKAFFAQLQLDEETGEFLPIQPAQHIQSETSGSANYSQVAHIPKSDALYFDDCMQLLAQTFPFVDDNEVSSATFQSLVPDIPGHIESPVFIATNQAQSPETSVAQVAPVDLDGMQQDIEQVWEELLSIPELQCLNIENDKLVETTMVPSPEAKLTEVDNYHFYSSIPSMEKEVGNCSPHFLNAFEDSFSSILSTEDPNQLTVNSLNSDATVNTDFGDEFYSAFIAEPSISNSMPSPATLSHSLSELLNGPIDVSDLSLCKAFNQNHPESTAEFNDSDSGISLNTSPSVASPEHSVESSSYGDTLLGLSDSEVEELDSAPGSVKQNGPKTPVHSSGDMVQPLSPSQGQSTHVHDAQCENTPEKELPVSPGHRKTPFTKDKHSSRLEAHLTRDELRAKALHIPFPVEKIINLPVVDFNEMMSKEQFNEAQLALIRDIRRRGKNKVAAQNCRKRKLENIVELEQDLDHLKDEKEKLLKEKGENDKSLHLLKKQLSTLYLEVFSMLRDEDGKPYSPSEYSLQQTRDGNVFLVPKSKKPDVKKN

CC(C)(C)c1cc(O)ccc1O [E319] was tested, and the Activity [1] was “Active” and the Activity (MCF7) was “Toxic”.
For O=C(/C=C/CCl)O[C@@H]1COC(=O)C1, the Activity (Mus musculus [2]) was 17.1%, the Activity [3] was “Active” and the Activity [4] was “Active”. The Activity [5] was “Active”, the Activity [6] was “Active” and the Activity [7] was “Active”. The Activity [8] was “Active”, the Activity [9] was “Active” and the Activity [10] was “Active”. The Activity (Mus musculus [11]) was 10%, the Activity [12] was “Active” and the Activity [13] was “Active”. The Activity [14] was “Active”, the Activity (MCF7) was “Toxic” and the Activity [15] was “Active”. For the same compound, the Activity [16] was “Active”, the Activity [17] was “Active” and the Activity [18] was “Active”. The Activity [19] was “Active”, the Activity (Mus musculus [20]) was 51.4% and the Activity [21] was “Active”. For the same compound, the Activity [22] was “Active”, the Activity [23] was “Active” and the Activity [24] was “Active”. For the same compound, the Activity (Mus musculus [25]) was 27.6%, the Activity [26] was “Active” and the Activity [27] was “Dose-dependent effect”. The Activity [28] was “Active”, the Activity [29] was “Active” and the Activity [30] was “Active”. The Activity [31] was “Active” and the Activity [32] was “Active”.
COC(=O)/C=C/C(=O)OC [DIMETHYL FUMARATE] was tested, and the Activity [1] was “Active” and the Activity (MCF7) was “Toxic”.
